Screens from PubChem BioAssay.
ARNT TACC3 PPI: disrupts binding between human ARNT and TACC3; Q9Y6A5; AlphaScreen His-ARNT PAS-B/GST-TACC3 binding, luminescence; TACC3 fragment carries E629A point mutation; inhibition, % at 9.99 µM; 390,000 tested, 0.66% active; AID 623870;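 active means mean inhibition of replicates at least 50% and at least half of replicates each reaching 50%; inconclusive means half or more replicates reach 50% but mean below 50%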
FN deposition inh: fibronectin deposition inhibition | inhibition, % at 12.6 µM | 350,000 tested, 0.086% active | AH1F fibroblasts, Alexa488-fibronectin deposition fluorescence, overnight;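 active means mean inhibition across replicates of 30% or more, regardless of how many single replicates reach that level; inconclusive means mean under 30% yet at least half of replicates reach 30%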
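test system = AH1F fibroblasts assembling fluorescent fibronectin matrix | quantity = 10000 AH1F cells per well | buffer or medium = DMEM plus 2% serum, read in PBS | doses = single dose, pinned | incubation = 1 h cell attachment, overnight exposure to compound and label | detection = fluorescence at 485 nm excitation, 525 nm emission | read-out basis = inhibition from reduced deposited-fibronectin fluorescence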
DENV2 CPE: inhibitors of DENV2 cytopathic effect | DENV2-infected cells, cytopathic effect rescue, plate reader | CPE inhibition, % at 9.99 µM | 350,000 tested, 1.7% active; in the data active means CPE inhibition above about 20%, passing the limit was not always enough; inconclusive means no clear call, values can overlap the other calls; tested in BHK-21 cells
SIRT5 inh: blocks human SIRT5 desuccinylation of peptide; Q9NXA8; Purified SirT5, succinyl-peptide AMC, trypsin-coupled fluorescence; inhibition, % at 15 µM; 330,000 tested, 1.1% active; in the data active means inhibition above about 15%; inconclusive means no clear call, values can overlap the other calls
Target sequence (Q9NXA8 whole entry, looked up): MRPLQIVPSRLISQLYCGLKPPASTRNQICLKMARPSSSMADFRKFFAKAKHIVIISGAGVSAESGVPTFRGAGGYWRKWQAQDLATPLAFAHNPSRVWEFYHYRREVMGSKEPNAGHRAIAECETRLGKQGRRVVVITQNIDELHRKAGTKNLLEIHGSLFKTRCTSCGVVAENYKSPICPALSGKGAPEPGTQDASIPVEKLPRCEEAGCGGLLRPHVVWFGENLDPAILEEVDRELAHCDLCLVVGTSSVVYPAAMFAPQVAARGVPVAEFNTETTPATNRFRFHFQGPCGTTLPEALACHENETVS
FGF22 binding: binders of recombinant human FGF22 by thermal shift; activity (Tm shift, normalised), % at 9.99 µM; SYPRO orange fluorescence; percent of sucrose octasulfate shift, DMSO zero; 340,000 tested, 1.5% active;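 active means mean Tm shift, scaled 0 neutral to 100 positive control, at about 1.3% or above, every replicate too, limit read from the data; inconclusive means no clear call, values can overlap the other calls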
Target sequence (Q9HCT0 whole entry, looked up): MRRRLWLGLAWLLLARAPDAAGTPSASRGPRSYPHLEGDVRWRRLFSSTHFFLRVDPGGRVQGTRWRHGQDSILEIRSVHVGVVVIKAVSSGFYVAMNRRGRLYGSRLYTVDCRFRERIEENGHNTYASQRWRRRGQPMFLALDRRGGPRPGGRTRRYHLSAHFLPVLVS
XiGFP reactiv: activators of X-chromosome reactivation in mouse fibroblasts | XiGFP mouse fibroblasts, % GFP-positive cells imaging, 3 d; cells co-treated with 5-aza-dC sensitizer; scaled so ellipticine positive control = 100% | activation, % at 7.58 µM | 360,000 tested, 0.055% active | AID 743238;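 active means mean normalized replicate activation at least 10% and every replicate at or above 10%; inconclusive means only one of the two criteria met; inactive means mean below 10% and not all replicates reach 10%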
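System: XiGFP fibroblasts, SV40-immortalized. Medium: DMEM plus 5-aza-dC sensitizer. Doses: single point. Timing: 3 d treatment, 15 min room-temperature fixation. Control set: ellipticine 6 µM.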
A number is an active result; 0 = inactive; ? = inconclusive; - = no result given; ! = not active in a repeat. This is a sample that favours compounds with a hit; in the whole collection about 3.8% have one here.

SMILES | ARNT TACC3 PPI | FN deposition inh | DENV2 CPE | SIRT5 inh | FGF22 binding | XiGFP reactiv
C[C@@H]1CN([C@H](C)CO)C(=O)c2cc(NC(=O)CCCN(C)C)ccc2O[C@@H](C)CCCCO[C@H]1CN(C)S(=O)(=O)c1cccs1 | - | - | 34 | 0 | 0 | 0
Cn1c(=O)n(Cc2ccc(Cl)cc2)c(=O)c2c1nc1n2CCN1Cc1ccco1 | 0 | - | - | - | - | -
CS(=O)(=O)N1C[C@H](O)COC[C@H]2O[C@@H](CC(=O)NCc3ccc(-c4ccccc4)cc3)CC[C@@H]21 | 0 | 0 | 78.8 | 0 | 0 | 0
Cc1ccc(S(=O)(=O)N(CC(=O)NCC2CCCO2)c2cccc([N+](=O)[O-])c2)cc1 (configuration not stated) | 0 | 0 | 0 | 0 | 0 | 0
O=C(COc1ccc(-c2nnco2)cc1)NCc1ccccc1Cl | 0 | 0 | 42.9 | 0 | 0 | 0
CNC[C@H]1Oc2ccc(NC(=O)NC(C)C)cc2C(=O)N([C@@H](C)CO)C[C@@H]1C | 0 | - | 28 | 0 | 0 | 0
Cc1ccccc1CS(=O)(=O)c1ncc(Cl)c(C(=O)Nc2ccc(F)cc2)n1 | 0 | 39 | 0 | 0 | 0 | 0
CC(C)N(CCO)C(=O)CCc1nnc(CCCc2ccccc2)o1 | 0 | 0 | - | 0 | 0 | 0
Cc1c(NC(=O)c2ccc(C(=O)Nc3c(C)n(C)n(-c4ccccc4)c3=O)cc2)c(=O)n(-c2ccccc2)n1C | 0 | 0 | 0 | 0 | 0 | 0
Cc1ccc(S(=O)(=O)N(C)C[C@H]2Oc3ccc(NC(=O)Nc4ccc(C(F)(F)F)cc4)cc3C(=O)N([C@H](C)CO)C[C@@H]2C)cc1 | 0 | - | 36.8 | 0 | 0 | 0
COc1ccc(/C=N/NC(=O)CNc2c(Br)cc(C)cc2Br)c(C(=O)O)c1OC | 0 | 0 | - | - | - | 0
C[C@@H]1CCCCO[C@@H](CN(C)C(=O)Nc2ccc(F)cc2)[C@H](C)CN([C@@H](C)CO)C(=O)c2cc(NC(=O)c3ccccc3)ccc2O1 | 0 | - | 0 | 0 | 0 | 0
COc1ccccc1S(=O)(=O)N1CC[C@@H]2[C@@H](CO)N(C)c3ccc(-c4cccc(C#N)c4)cc3[C@@H]21 | 0 | 0 | - | - | - | 0
O=C(Nc1ccccc1F)N1C[C@H]2[C@@H](c3ccccc31)[C@H](CO)N2C(=O)C1CCCC1 | 0 | 0 | 0 | 0 | 0 | 0
CC(=O)Nc1ccc(NC(=O)CSc2nnc(-c3ccco3)o2)cc1 | 0 | 0 | 0 | 0 | 44 | 0
CCCC(=O)N1CC2(CCN(C(=O)C3CCC3)CC2)c2c(n(C)c3cc(OC)ccc23)[C@@H]1CO | - | - | 22 | - | 0 | 0
C[C@H](CO)N1C[C@H](C)[C@H](CN(C)CC2CCCCC2)Oc2ccc(NC(=O)Nc3cccc4ccccc34)cc2CC1=O | 0 | - | 0 | 0 | 0 | 0
C[C@H]1CN([C@@H](C)CO)C(=O)c2cccc(NC(=O)C3CCOCC3)c2O[C@H]1CN(C)C(=O)Nc1ccc2c(c1)OCO2 | 0 | 0 | 37 | 0 | 0 | 0
COc1ccccc1/C=C\C(=O)NCC(=O)N/N=C/c1ccc(O)cc1O | 54 | 0 | 0 | 0 | 0 | 0
c1ccc(-c2csc(-n3cccn3)n2)cc1 | 0 | - | 0 | 0 | 43.5 | 0
CCCCNc1c(-c2ccc(-c3ccc(C(C)=O)cc3)c(OC)c2)nc2cc(C)ccn12 | 0 | 0 | 61 | - | 0 | 0
C[C@@H]1CN([C@@H](C)CO)C(=O)Cc2cc(NC(=O)CCN3CCOCC3)ccc2O[C@H]1CN(C)C(=O)Nc1ccc2c(c1)OCO2 | 0 | - | 0 | 0 | 0 | 0
O=C(COC(=O)CN1C(=O)C2CCCCC2C1=O)Nc1cc(S(=O)(=O)N2CCOCC2)ccc1Cl (configuration not stated) | 0 | 0 | 87.7 | 0 | 0 | 0
CCOC(=O)C1(CCOC)CCN(Cc2cnc(-c3cccc(C)c3)nc2)CC1 | 0 | 0 | 0 | 20 | 0 | 0
C[C@@H]1CN([C@H](C)CO)C(=O)c2cccc(NC(=O)Nc3ccc(C(F)(F)F)cc3)c2O[C@@H]1CN(C)C(=O)Nc1ccccc1 | 0 | - | 43.2 | 0 | 0 | 0
SMILES | ARNT TACC3 PPI | FN deposition inh | DENV2 CPE | SIRT5 inh | FGF22 binding | XiGFP reactiv
CN1CCN(C(=O)C2CC(=O)N(c3ccc(Cl)cc3)C2)CC1 (configuration not stated) | 0 | 0 | 0 | 0 | 0 | 0
C#CCNC(=O)C1=C[C@@H](c2ccccc2)C[C@@H](OCCCCO)O1 | 0 | 0 | 0 | 0 | 1.7! | 0
Cc1noc(C)c1NC(=O)Nc1ccc2c(c1)C(=O)N([C@H](C)CO)C[C@H](C)[C@H](CN(C)Cc1ccc(Cl)c(Cl)c1)OCCCC[C@H](C)O2 | 0 | - | 27 | 0 | 0 | 0
COc1ccc(NC(=O)Nc2ccc3c(c2)CC(=O)N([C@@H](C)CO)C[C@H](C)[C@H](CN(C)Cc2ccc(Oc4ccccc4)cc2)O3)cc1 | 0 | - | 0 | 0 | 0 | 0
COc1ccc(CCN(Cc2cc3cc(C)ccc3[nH]c2=O)C(C)=O)cc1OC | 0 | 0 | 0 | 0 | 0 | 0
O=C(Cc1ccccn1)NCC[C@@H]1CC[C@H](NS(=O)(=O)c2ccccc2)[C@@H](CO)O1 | 0 | - | 0 | 0 | 0 | 0
Cc1ccc(SCCC(=O)NCC2CCCO2)cc1 (configuration not stated) | - | 0 | - | - | - | -
O=C(c1ccc(Cl)cc1)C1CCCN(C(=O)/C=C/c2ccccn2)C1 (configuration not stated) | 0 | 0 | 0 | 0 | 44 | 0
C[C@@H]1CN([C@@H](C)CO)C(=O)Cc2cc(NC(=O)CCCN(C)C)ccc2O[C@@H]1CN(C)S(=O)(=O)c1ccc(Cl)cc1 | - | - | 0 | 0 | 0 | 0
Cc1cc(C)c(NC(=O)COC(=O)c2cccc3c2C(=O)c2ccccc2C3=O)c(C)c1 | 0 | 0 | - | - | - | 0
CC(=O)N(C)C[C@H]1Oc2ncc(C#Cc3ccc(F)cc3)cc2C(=O)N([C@@H](C)CO)C[C@@H]1C | - | 0 | - | - | - | 0
C[C@@H]1CN([C@@H](C)CO)C(=O)Cc2cc(NC(=O)Nc3ccccc3)ccc2O[C@H]1CN(C)C(=O)Nc1ccccc1 | 0 | - | 0 | 0 | 0 | 0
C[C@@H]1CCCCO[C@H](CN(C)Cc2ccc(C(=O)O)cc2)[C@H](C)CN([C@H](C)CO)C(=O)c2cc(NS(=O)(=O)c3cn(C)cn3)ccc2O1 | 0 | - | 0 | - | 0 | 0
C[C@H](CO)N1C[C@H](C)[C@H](CN(C)S(=O)(=O)c2ccccc2)OCCCC[C@H](C)Oc2ccc(NC(=O)C3CCCCC3)cc2C1=O | 0 | 0 | ? | 0 | - | 0
CO[C@@H]1CN(C)C(=O)c2cc(NC(C)=O)ccc2OC[C@@H](C)N(C(=O)CC2CC2)C[C@H]1C | 0 | - | 27 | - | 0 | -
CCC(=O)Oc1ccc(C(=O)Nc2ccccc2C(=O)NCC(C)C)cc1 | 0 | - | - | 0 | 0 | 0
O=C(Nc1ccccc1)N1C[C@@H]2[C@H](c3ccccc31)[C@@H](CO)N2Cc1ccccc1 | 0 | - | 45.3 | 0 | 0 | 0
CO[C@@H]1CN(C)C(=O)c2cc(NS(=O)(=O)c3ccccc3)ccc2OC[C@@H](C)N(C)C[C@H]1C | 0 | 0 | 0 | 0 | 0 | 0
CO[C@@H]1CN(C)C(=O)c2ccc(NC(=O)C3CC3)cc2OC[C@@H](C)N(C(=O)NC(C)C)C[C@@H]1C | 0 | 0 | 0 | 0 | 0 | 0
Cc1ccc(S(=O)(=O)N(C)C[C@@H]2Oc3ccc(NC(=O)Nc4ccc(C(F)(F)F)cc4)cc3C(=O)N([C@H](C)CO)C[C@H]2C)cc1 | 0 | - | 0 | 0 | 0 | 0
COc1ccc(NC(=O)Nc2ccc3c(c2)CC(=O)N([C@H](C)CO)C[C@@H](C)[C@H](CN(C)S(=O)(=O)c2ccc(F)cc2)O3)cc1 | 0 | 0 | 0 | 0 | 0 | 0
